One may read the pIC50 as the IC50 on a negative log10 scale, so that one unit is a factor of ten.

From ChEMBL document CHEMBL1157195, “Synthesis, cytotoxic activity, and SAR analysis of the derivatives of taxchinin A and brevifoliol” (Bioorg Med Chem, 2008) come the findings set out here.

pIC50: −log10 of the molar value. Activity calls are given as the source filed them. The calls are words filed in the database; no cut-off is given here.

For the first experiment, the system named is A459. Briefly: (§1) Cytotoxicity against human A459 cells after 72 hrs by sulforhodamine B assay. Type of experiment: cell-based.
Conditions: not given
Put shortly:
(§2)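 Human non-small lung cancer cells (A459, ATCC), exponentially growing, seeded at 4 × 10^4/mL in 96-well plates and pre-incubated 72 h at 37 °C, 5% CO2. Compounds added at 100, 10, 1 and 0.1 μM; further 72 h exposure. Cells fixed with cold 50% TCA (4 °C, 1 h), stained 30 min with 0.4% SRB in 1% acetic acid, dye solubilized in 10 mM unbuffered Tris; OD read at 570 nm.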
In general terms: The SRB assay estimates cell density from bound dye.
As for `C=C1[C@H]2C[C@]3(C(C)(C)O)CC(=O)C(C)=C3[C@@H](OC(=O)c3ccccc3)[C@H](OC(C)=O)[C@]2(C)[C@@H](OC(C)=O)C[C@@H]1O`, the result was inactive. For `C=C1[C@H]2C[C@]3(C(C)(C)O)C[C@H](O)C(C)=C3[C@@H](OC(=O)c3ccccc3)[C@H](OC(C)=O)[C@]2(C)[C@@H](OC(C)=O)C[C@@H]1O`, the outcome was inactive.

System in the next experiment: not listed separately
The experiment is described as §1. The following applies: Homo sapiens, A459, 72 h; read-out: IC50. Type of experiment: cell-based. The procedure, abridged:
as §2
Consider `C=C1[C@@H](O[Si](CC)(CC)CC)C[C@H](OC(C)=O)[C@]2(C)[C@@H]1C=C1CC(=O)C(C)=C1[C@@H](OC(=O)c1ccccc1)[C@@H]2OC(C)=O`, for which the pIC50 was 4.76.

Regarding `C=C1C(=O)C=C[C@@]2(C)[C@@H](OC(C)=O)[C@H](OC(=O)c3ccccc3)C3=C(C)C(=O)C[C@@]3(C(C)(C)O)[C@@H](OC(C)=O)[C@H]12`, the pIC50 was 5.61. Consider `C=C1[C@H]2C=C3CC(=O)C(C)=C3[C@@H](OC(=O)c3ccccc3)[C@H](OC(C)=O)[C@]2(C)[C@@H](OC(C)=O)C[C@@H]1O`, for which the pIC50 is 4.67. Same read-out and setting: then `C=C1[C@@H](O)C[C@H](OC(C)=O)[C@@]2(C)[C@@H](OC(C)=O)[C@H](OC(=O)c3ccccc3)C3=C(C)[C@@H](O[Si](C)(C)C(C)(C)C)C[C@@]3(C(C)(C)O)[C@@H](OC(C)=O)[C@H]12`, with 4.91. Regarding `C=C1C(=O)C=C[C@]2(C)[C@@H]1C=C1CC(=O)C(C)=C1[C@@H](OC(=O)c1ccccc1)[C@@H]2OC(C)=O`, the pIC50 was 5.55. On the same count and under the same terms, then `C=C1C(=O)C[C@H](OC(C)=O)[C@@]2(C)[C@@H](OC(C)=O)[C@H](OC(=O)c3ccccc3)C3=C(C)[C@@H](O)C[C@@]3(C(C)(C)O)[C@@H](OC(C)=O)[C@H]12`, with 5.50; and `C=C1C(=O)C[C@H](OC(C)=O)[C@@]2(C)[C@@H](OC(C)=O)[C@H](OC(=O)c3ccccc3)C3=C(C)C(=O)C[C@@]3(C(C)(C)O)[C@@H](OC(C)=O)[C@H]12` [5,13-DIOXOTAXCHININ A], with 5.77; and `CC(=O)O[C@H]1CC=C(C=O)[C@H]2C[C@]3(C(C)(C)O)CC(=O)C(C)=C3[C@@H](OC(=O)c3ccccc3)[C@H](OC(C)=O)[C@]12C`, with 4.50. The same measure, in the same setting: then `C=C1C(=O)C=C[C@@]2(C)[C@@H](OC(C)=O)[C@H](OC(=O)c3ccccc3)C3=C(C)[C@@H](O)C[C@@]3(C(C)(C)O)[C@@H](OC(C)=O)[C@H]12`, with 5.23.

For the molecule `C=C1[C@@H](O[Si](CC)(CC)CC)C[C@H](OC(C)=O)[C@@]2(C)[C@@H](OC(C)=O)[C@H](OC(=O)c3ccccc3)C3=C(C)[C@@H](O[Si](CC)(CC)CC)C[C@@]3(C(C)(C)O)[C@@H](OC(C)=O)[C@H]12`, the pIC50 was 4.06. Regarding `CC(=O)O[C@H]1CC=C(C=O)[C@H]2C[C@@]34C[C@@H](OC3(C)C)C(C)=C4[C@@H](OC(=O)c3ccccc3)[C@H](OC(C)=O)[C@]12C`, the pIC50 was 5.21. On the same count and under the same terms, the value for `CC(=O)O[C@H]1CC=C(C=O)[C@H]2C=C3CC(=O)C(C)=C3[C@@H](OC(=O)c3ccccc3)[C@H](OC(C)=O)[C@]12C` was 4.95; that for `C=C1[C@@H](O)C[C@H](OC(C)=O)[C@@]2(C)[C@@H](OC(C)=O)[C@H](OC(=O)c3ccccc3)C3=C(C)C(=O)C[C@@]3(C(C)(C)O)[C@@H](OC(C)=O)[C@H]12` [13-OXO-TAXCHININ A] was 4.04; that for `C=C1[C@H]2C=C3CC(=O)C(C)=C3C(OC(=O)c3ccccc3)=C[C@]2(C)[C@@H](OC(C)=O)C[C@@H]1O` was 4.09. Same read-out and setting: then `C=C1C(=O)C=C[C@]2(C)[C@@H]1C[C@]1(C(C)(C)O)CC(=O)C(C)=C1[C@@H](OC(=O)c1ccccc1)[C@@H]2OC(C)=O`, with 5.21. Same read-out and setting: the value for `C=C1C(=O)C[C@H](OC(C)=O)[C@@]2(C)[C@@H](OC(C)=O)[C@H](OC(=O)c3ccccc3)C3=C(C)[C@@H](O[Si](C)(C)C(C)(C)C)C[C@@]3(C(C)(C)O)[C@@H](OC(C)=O)[C@H]12` was 6.32. Turning to `C=C1C(=O)C[C@H](OC(C)=O)[C@@]2(C)[C@@H](OC(C)=O)[C@H](OC(=O)c3ccccc3)C3=C(C)[C@H]4C[C@]3([C@@H](OC(C)=O)[C@H]12)C(C)(C)O4`, the pIC50 is 6.12.

Turning to `C=C1[C@@H](O)C[C@H](OC(C)=O)[C@@]2(C)[C@@H](OC(C)=O)[C@H](OC(=O)c3ccccc3)C3=C(C)[C@@H](O)C[C@@]3(C(C)(C)O)[C@@H](OC(C)=O)[C@H]12` [TAXCHININ A], the pIC50 is 4.22. For `C=C1[C@H]2C[C@@]34C[C@@H](OC3(C)C)C(C)=C4[C@@H](OC(=O)c3ccccc3)[C@H](OC(C)=O)[C@]2(C)[C@@H](OC(C)=O)C[C@@H]1O`, the negative logarithm of the IC50 (pIC50) is 4.33.

Still in this experiment, the particulars now being: a459.
As for `C=C1[C@@H](O[Si](C)(C)C(C)(C)C)C[C@H](OC(C)=O)[C@@]2(C)[C@@H](OC(C)=O)[C@H](OC(=O)c3ccccc3)C3=C(C)[C@@H](O[Si](C)(C)C(C)(C)C)C[C@@]3(C(C)(C)O)[C@@H](OC(C)=O)[C@H]12`, the IC50 entry was “Not Active”. Turning to `C=C1[C@@H](O)C[C@H](OC(C)=O)[C@@]2(C)[C@@H](OC(C)=O)[C@H](OC(=O)c3ccccc3)C3=C(C)[C@H]4C[C@]3([C@@H](OC(C)=O)[C@H]12)C(C)(C)O4`, the IC50 entry was “Not Active”.
